Settings in all cases: in vivo
In data set [1] the test system is Rattus norvegicus. The data set can be described thus: Biodistribution in male Sprague-Dawley rat brown fat at 5 mg/kg, po administered as single dose measured after 0.5 hrs. Format: ADME, organism-based, Brown adipose tissue. On the set-up: dose 5 mg/kg, dosed compound name [14C]-apixaban, route oral. The method, boiled down:
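Fasted male rats, 225-252 g, received [14C]apixaban by single oral gavage at 100 μCi/kg in 0.5% Tween 80/Labrafil. One rat was killed per time point and the carcass frozen. Tissue radioactivity was quantified by QWBA (40 µm sagittal sections, phosphor plate, [14C]glucose calibration) as µg eq apixaban/g, with LLOQ 0.037 μg eq/g.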

Data set [2] has as its system Heart. The data set can be described thus: Biodistribution in male Sprague-Dawley rat heart at 5 mg/kg, po administered as single dose measured after 0.5 hrs. Format: ADME, organism-based. Set-up: dose 5 mg/kg, dosed compound name [14C]-apixaban, route oral. The method, boiled down:
(§1)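 [¹⁴C]Apixaban given by oral gavage at 5 mg/kg (100 μCi/kg) in 0.5% Tween 80 in Labrafil (1.0 mg/mL dosing solution) to rats fasted overnight through 4 h post-dose. One rat per time point; carcass frozen in hexane/dry ice. Quantitative whole-body autoradiography used 40 µm sagittal sections and a phosphor imaging plate calibrated with [¹⁴C]glucose standards (0.001–6.5 μCi/g). Read-out in µg eq apixaban/g; LLOQ 0.037 μg eq/g.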

The subject of data set [3] is Lung. Nature of the data set: Biodistribution in male Sprague-Dawley rat lung at 5 mg/kg, po administered as single dose measured after 0.5 hrs. Type of data set: ADME, organism-based. On the set-up: dose 5 mg/kg, dosed compound name [14C]-apixaban, route oral. The procedure, abridged:
(§2)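 [14C]apixaban (1.0 mg/mL, 20 μCi/mL) in 0.5% Tween 80 in Labrafil, given by oral gavage at 100 μCi/kg to male rats (225-252 g) fasted overnight through 4 h post-dose. One rat per time point. Carcasses frozen in hexane/dry ice and cut into 40 µm sagittal sections. QWBA read on phosphor plates against [14C]glucose standards, reported as µg eq/g. LLOQ 0.037 µg eq/g.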

In data set [4] the test system is Spleen. Nature of the data set: Biodistribution in male Sprague-Dawley rat spleen at 5 mg/kg, po administered as single dose measured after 72 hrs. Type of data set: ADME, organism-based. On the set-up: dose 5 mg/kg, dosed compound name [14C]-apixaban, route oral. The procedure, abridged:
(§3)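 Fasted male SD rats (225-252 g) each received one oral gavage dose of [14C]apixaban, 5 mg/kg (100 μCi/kg), in 0.5% Tween 80/Labrafil vehicle. One rat was killed per time point, from 0.5 to 168 h. Frozen carcasses were cut into 40 µm sagittal whole-body sections and read by QWBA phosphor imaging against [14C]glucose calibrants. Results are in µg apixaban eq/g; BLQ <0.037 µg eq/g.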

For data set [5], the system named is Spleen. Nature of the data set: Biodistribution in male Sprague-Dawley rat spleen at 5 mg/kg, po administered as single dose measured after 8 hrs. Type of data set: ADME, organism-based. Set-up: dose 5 mg/kg, dosed compound name [14C]-apixaban, route oral. The procedure, abridged:
as §3

Data set [6] concerns Adrenal gland. Nature of the data set: Biodistribution in male Sprague-Dawley rat adrenal gland at 5 mg/kg, po administered as single dose measured after 24 hrs. On the set-up: dose 5 mg/kg, dosed compound name [14C]-apixaban, route oral. Format: ADME, organism-based. The procedure, abridged:
as §3

For data set [7], the system named is Pancreas. The data set can be described thus: Biodistribution in male Sprague-Dawley rat pancreas at 5 mg/kg, po administered as single dose measured after 8 hrs. Format: ADME, organism-based. Set-up: dose 5 mg/kg, dosed compound name [14C]-apixaban, route oral. The procedure, abridged: as §2
Data set [8] relates to Pancreas. The data set can be described thus: Biodistribution in female Sprague-Dawley rat pancreas at 5 mg/kg, po administered as single dose measured after 8 hrs. Type of data set: ADME, organism-based. On the set-up: dose 5 mg/kg, dosed compound name [14C]-apixaban, route oral. The method, boiled down:
as §1

Data set [9] deals with Rattus norvegicus. The data set can be described thus: Biodistribution in female Sprague-Dawley rat bone marrow at 5 mg/kg, po administered as single dose measured after 8 hrs. Format: ADME, organism-based. On the set-up: dose 5 mg/kg, dosed compound name [14C]-apixaban, route oral. The method, boiled down:
(§4)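 [14C]apixaban (20 μCi/mL in dosing solution) in 0.5% Tween 80 in Labrafil given by oral gavage to fasted female rats, 206-213 g, at 100 μCi/kg. One rat per time point was euthanized and snap-frozen. Sagittal 40 µm whole-body sections were read by QWBA phosphor imaging against [14C]glucose standards. Results are in µg eq apixaban/g, with LLOQ 0.037 μg eq/g.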

The test system of data set [10] is Muscle tissue. The data set can be described thus: Biodistribution in pregnant Sprague-Dawley rat muscle at 5 mg/kg, po administered as single dose measured after 8 hrs. Type of data set: ADME, organism-based. On the set-up: dose 5 mg/kg, dosed compound name [14C]-apixaban, route oral.
Data set [11] concerns Blood. Nature of the data set: AUC (0 to infinity) in male Sprague-Dawley rat blood at 5 mg/kg, po administered as single dose. Type of data set: ADME, organism-based. Set-up: time infinity, dose 5 mg/kg, dosed compound name [14C]-apixaban, route oral.
A short description of data set [12]: Drug level in lactating Sprague-Dawley rat milk at 5 mg/kg, po administered as single dose. Type of data set: ADME, organism-based. Set-up: dose 5 mg/kg, dosed compound name [14C]-apixaban, route oral. The method, boiled down: (§5)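 Lactating SD rats received a single oral gavage of 5 mg/kg (108 μCi/kg) in 0.5% Tween 80/Labrafil. Three rats were sampled per time point at 0.5-24 h. Oxytocin was given sc 15 min before milking under anesthesia. Milk, blood and plasma were counted in duplicate by liquid scintillation for 10 min and expressed as apixaban equivalents.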

Data set [13] is described as follows: Drug level in lactating Sprague-Dawley rat milk at 5 mg/kg, po administered as single dose after 2 hrs. Type of data set: ADME, organism-based. On the set-up: dose 5 mg/kg, dosed compound name [14C]-apixaban, route oral.
The nature of data set [14]: Drug level in lactating Sprague-Dawley rat milk at 5 mg/kg, po administered as single dose after 24 hrs. Type of data set: ADME, organism-based. On the set-up: dose 5 mg/kg, dosed compound name [14C]-apixaban, route oral.
The test system of data set [15] is Rattus norvegicus. The data set can be described thus: Biodistribution in pregnant Sprague-Dawley rat brown fat at 5 mg/kg, po administered as single dose measured after 48 hrs. Format: ADME, organism-based, Brown adipose tissue. On the set-up: dose 5 mg/kg, dosed compound name [14C]-apixaban, route oral. The procedure, abridged: (§6)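 Fasted pregnant SD rats (n=6, 270-319 g) each received one oral gavage dose of [14C]apixaban, 5 mg/kg (100 μCi/kg), in 0.5% Tween 80/Labrafil. One rat was killed at each of 0.5, 1, 4, 8, 24 and 48 h. Carcasses were frozen in hexane/dry ice, cut into 40 µm sagittal sections, exposed to phosphor plates and quantified against [14C]glucose standards as µg eq/g. LLOQ was 0.037 µg eq/g.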

Data set [16] can be described thus: Cmax in lactating Sprague-Dawley rat milk at 5 mg/kg, po administered as single dose. Type of data set: ADME, organism-based. Set-up: dose 5 mg/kg, dosed compound name [14C]-apixaban, route oral. The procedure, abridged:
as §5

In data set [17] the test system is Rattus norvegicus. The data set can be described thus: Biodistribution in female Sprague-Dawley rat salivary gland at 5 mg/kg, po administered as single dose measured after 1 hr. Set-up: dose 5 mg/kg, dosed compound name [14C]-apixaban, route oral. Format: ADME, organism-based. The method, boiled down: as §4
For data set [18], the system named is Rattus norvegicus. The data set can be described thus: Biodistribution in fetal blood of pregnant Sprague-Dawley rat at 5 mg/kg, po administered as single dose measured after 4 hrs. Format: ADME, organism-based. Set-up: dose 5 mg/kg, dosed compound name [14C]-apixaban, route oral. The method, boiled down: (§7)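 Pregnant rats, 270-319 g and fasted overnight, received [14C]apixaban by oral gavage at 100 μCi/kg in 0.5% Tween 80/Labrafil. One dam per time point was euthanized and frozen in hexane/dry ice. Fetal tissue radioactivity was measured by QWBA on 40 µm sagittal sections calibrated with [14C]glucose standards. Values are in µg eq/g, with LLOQ 0.037 μg eq/g.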

In data set [19] the test system is Rattus norvegicus. The data set can be described thus: Biodistribution in fetal kidney of pregnant Sprague-Dawley rat at 5 mg/kg, po administered as single dose measured after 4 hrs. Format: ADME, organism-based. On the set-up: dose 5 mg/kg, dosed compound name [14C]-apixaban, route oral. The procedure, abridged: as §7
The test system of data set [20] is Adrenal gland. Nature of the data set: Biodistribution in pregnant Sprague-Dawley rat adrenal gland at 5 mg/kg, po administered as single dose measured after 8 hrs. Type of data set: ADME, organism-based. Set-up: dose 5 mg/kg, dosed compound name [14C]-apixaban, route oral.
In data set [21] the test system is Plasma. Nature of the data set: AUC (0 to t) in lactating Sprague-Dawley rat plasma at 5 mg/kg, po administered as single dose. Format: ADME, organism-based. Set-up: dose 5 mg/kg, dosed compound name [14C]-apixaban, route oral. The procedure, abridged:
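Fasted lactating SD rats received 5 mg/kg [14C]apixaban orally (formulation 5.0 mg/mL, 20 μCi/mL). Oxytocin was injected subcutaneously 15 min before collection, and 1 mL milk was taken under anesthesia by milking machine. Sampling was predose and at 0.5–24 h, 3 rats per time point. Plasma was obtained at 1300g for 10 min. Duplicate 50–100 µL aliquots were counted by LSC for 10 min. AUC was calculated in WinNonlin.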

Data set [22] deals with Rattus norvegicus. The data set can be described thus: Biodistribution in pregnant Sprague-Dawley rat bone marrow at 5 mg/kg, po administered as single dose measured after 0.5 hrs. Type of data set: ADME, organism-based. On the set-up: dose 5 mg/kg, dosed compound name [14C]-apixaban, route oral.
The test system of data set [23] is Rattus norvegicus. Nature of the data set: Biodistribution in pregnant Sprague-Dawley rat kidney cortex at 5 mg/kg, po administered as single dose measured after 0.5 hrs. Type of data set: ADME, organism-based. Set-up: dose 5 mg/kg, dosed compound name [14C]-apixaban, route oral.
For data set [24], the system named is Liver. Nature of the data set: Biodistribution in pregnant Sprague-Dawley rat liver at 5 mg/kg, po administered as single dose measured after 0.5 hrs. Type of data set: ADME, organism-based. On the set-up: dose 5 mg/kg, dosed compound name [14C]-apixaban, route oral. The procedure, abridged:
as §6

With `COc1ccc(-n2nc(C(N)=O)c3c2C(=O)N(c2ccc(N4CCCC[14C]4=O)cc2)CC3)cc1`, the Radiolabel recovery in data set [1] is recorded as 0.46 ugequiv/g; in data set [2], 0.33 ugequiv/g; in data set [3], 0.57 ugequiv/g; in [4] it was “Not detected assumed BLQ”; in data set [5], 0.09 ugequiv/g; in [6] it was “Not sampled as not visualised in autoradiograph”. Further, the Radiolabel recovery is 0.12 ugequiv/g in data set [7]; 0.19 ugequiv/g in [8]; 0.15 ugequiv/g in data set [9]; 0.05 ugequiv/g in data set [10]; above 96% in [12]; 7.59 µg/mL in data set [13]. Besides, the Radiolabel recovery was 0.31 µg/mL in data set [14]; “Not detected assumed BLQ” in data set [15]; 0.55 ugequiv/g in data set [17]; 0.51 ugequiv/g in [18]; 0.46 ugequiv/g in data set [19]; 0.18 ugequiv/g in data set [20]. Besides, the results for the Radiolabel recovery in data set [22], in data set [23] and in data set [24] were 0.5 ugequiv/g, 2.11 ugequiv/g and 6.77 ugequiv/g, respectively. The compound also had an AUC in data set [11] of 4300 ngequiv.hr/g. In addition, in data set [16], the Cmax is listed as 8920 ngequiv/g. Further, the AUCt in data set [21] turned out to be 3420 ngequiv.hr/g.

The values above are taken from ChEMBL document CHEMBL3525963, “Tissue distribution and elimination of [14C]apixaban in rats” (Drug Metab Dispos, 2011).
